Key:
Neutrophil collagenase = Neutrophil collagenase (Homo sapiens, UniProt P22894); assay: Inhibition of MMP8 using (7-methoxycoumarin-4-yl)acetyl-Pro-Leu-Gly-Leu-(3-(2,4-dinitrophenyl)-L-2,3-diaminopropionyl)Ala-Arg-NH2 as substrate incubated for 30 mins prior to substrate addition measured for 10 mins by fluorometry
In short: (§1)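 Activated MMP-8 or MMP-9 (2 nM) was preincubated with inhibitor (10 pM–1 mM) in 50 mM Tris-HCl pH 7.5 with 0.2 M NaCl, 5 mM CaCl2, 20 μM ZnSO4 and 0.05% Brij 35 at 37 °C for 30 min. Fluorogenic substrate (10 μL of 50 μM into 90 μL) was then added. Rates from the first 10 min were plotted against inhibitor concentration, and values are the mean of three experiments.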

Collagenase 3 = Collagenase 3 (Homo sapiens, UniProt P45452); assay: Inhibition of MMP13 using (7-methoxycoumarin-4-yl)acetyl-Pro-Leu-Gly-Leu-(3-(2,4-dinitrophenyl)-L-2,3-diaminopropionyl)Ala-Arg-NH2 as substrate incubated for 30 mins prior to substrate addition measured for 10 mins by fluorometry
[1] = biological target: 72 kDa type IV collagenase (Homo sapiens, UniProt P08253); assay: Inhibition of MMP2 using (7-methoxycoumarin-4-yl)acetyl-Pro-Leu-Gly-Leu-(3-(2,4-dinitrophenyl)-L-2,3-diaminopropionyl)Ala-Arg-NH2 as substrate incubated for 30 mins prior to substrate addition measured for 10 mins by fluorometry
[2] = biological target: Matrix metalloproteinase-9 (Homo sapiens, UniProt P14780); assay: Inhibition of MMP9 using (7-methoxycoumarin-4-yl)acetyl-Pro-Leu-Gly-Leu-(3-(2,4-dinitrophenyl)-L-2,3-diaminopropionyl)Ala-Arg-NH2 as substrate incubated for 30 mins prior to substrate addition measured for 10 mins by fluorometry; in short: as §1
Sequence of Matrix metalloproteinase-9 (P14780 whole entry): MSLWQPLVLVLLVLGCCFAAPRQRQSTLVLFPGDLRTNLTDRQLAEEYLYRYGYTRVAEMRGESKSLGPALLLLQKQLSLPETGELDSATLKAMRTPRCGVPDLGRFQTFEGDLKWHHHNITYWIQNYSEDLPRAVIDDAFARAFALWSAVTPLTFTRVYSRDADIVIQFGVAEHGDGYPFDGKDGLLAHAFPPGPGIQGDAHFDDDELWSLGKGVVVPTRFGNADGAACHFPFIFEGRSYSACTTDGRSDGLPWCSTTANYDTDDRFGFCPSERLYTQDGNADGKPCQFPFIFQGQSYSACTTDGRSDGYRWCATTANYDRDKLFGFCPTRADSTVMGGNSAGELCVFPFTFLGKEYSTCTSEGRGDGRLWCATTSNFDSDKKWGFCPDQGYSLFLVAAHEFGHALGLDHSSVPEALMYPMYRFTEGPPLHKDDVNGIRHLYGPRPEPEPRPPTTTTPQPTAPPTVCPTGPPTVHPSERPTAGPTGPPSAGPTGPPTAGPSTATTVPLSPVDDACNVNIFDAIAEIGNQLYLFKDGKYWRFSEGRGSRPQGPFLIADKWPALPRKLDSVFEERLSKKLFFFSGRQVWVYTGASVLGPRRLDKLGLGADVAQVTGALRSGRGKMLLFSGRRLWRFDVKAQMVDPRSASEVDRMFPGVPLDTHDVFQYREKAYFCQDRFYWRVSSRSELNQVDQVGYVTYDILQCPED

Sequence of 72 kDa type IV collagenase (P08253 whole entry): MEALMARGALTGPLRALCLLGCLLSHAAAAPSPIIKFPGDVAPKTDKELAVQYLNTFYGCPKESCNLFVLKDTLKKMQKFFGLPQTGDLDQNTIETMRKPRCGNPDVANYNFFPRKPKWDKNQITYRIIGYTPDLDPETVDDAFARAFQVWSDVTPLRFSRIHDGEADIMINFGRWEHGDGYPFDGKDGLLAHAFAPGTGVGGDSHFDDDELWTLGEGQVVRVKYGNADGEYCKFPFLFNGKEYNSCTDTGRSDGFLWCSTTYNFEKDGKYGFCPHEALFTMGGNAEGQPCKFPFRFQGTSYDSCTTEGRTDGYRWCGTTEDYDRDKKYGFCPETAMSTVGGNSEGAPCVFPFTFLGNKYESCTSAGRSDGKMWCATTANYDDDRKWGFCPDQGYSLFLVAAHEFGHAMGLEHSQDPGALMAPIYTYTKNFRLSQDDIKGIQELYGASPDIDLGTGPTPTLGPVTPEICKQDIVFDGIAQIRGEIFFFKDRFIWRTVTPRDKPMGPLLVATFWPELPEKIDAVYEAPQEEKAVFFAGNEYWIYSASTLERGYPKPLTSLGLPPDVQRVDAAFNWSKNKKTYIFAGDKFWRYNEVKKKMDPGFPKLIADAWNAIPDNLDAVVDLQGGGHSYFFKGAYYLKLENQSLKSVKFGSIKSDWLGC
Sequence of Neutrophil collagenase (P22894 whole entry): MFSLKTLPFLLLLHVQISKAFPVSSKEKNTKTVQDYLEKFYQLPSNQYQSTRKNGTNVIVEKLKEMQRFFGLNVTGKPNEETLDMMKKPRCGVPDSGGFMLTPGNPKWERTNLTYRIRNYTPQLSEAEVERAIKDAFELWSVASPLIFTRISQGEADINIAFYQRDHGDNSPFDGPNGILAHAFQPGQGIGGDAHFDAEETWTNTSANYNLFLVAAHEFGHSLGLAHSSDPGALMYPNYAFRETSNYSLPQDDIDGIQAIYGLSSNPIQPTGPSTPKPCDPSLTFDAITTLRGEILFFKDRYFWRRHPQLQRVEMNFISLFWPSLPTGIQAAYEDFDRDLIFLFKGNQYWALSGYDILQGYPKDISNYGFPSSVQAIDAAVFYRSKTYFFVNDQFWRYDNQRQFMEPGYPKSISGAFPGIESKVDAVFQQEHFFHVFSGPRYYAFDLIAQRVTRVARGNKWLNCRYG

IC50 (Neutrophil collagenase) [nM]	IC50 (Collagenase 3) [nM]	IC50 [1] [nM]	IC50 [2] [nM]	Compound
0.03	0.02	0.07	0.06	COc1ccc(S(=O)(=O)N(Cc2cn(CCOCCOCCOCCOS(=O)(=O)c3ccc(C)cc3)nn2)[C@@H](C(=O)NO)C(C)C)cc1
0.04	0.04	0.1	0.05	COc1ccc(S(=O)(=O)N(Cc2cn(CCOCCOCCOCCF)nn2)[C@@H](C(=O)NO)C(C)C)cc1
9	6	1.2	0.9	COc1ccc(S(=O)(=O)N(Cc2cn(CCOCCOCCOCCN=[N+]=[N-])nn2)[C@@H](C(=O)NO)C(C)C)cc1
5	1	3	4	COc1ccc(S(=O)(=O)N(Cc2cn(CCOCCOCCOCCOc3cccnc3F)nn2)[C@@H](C(=O)NO)C(C)C)cc1
